Experimental data reported in ChEMBL document CHEMBL1759837, “Studies on chemical modification and biology of a natural product, gambogic acid (III): determination of the essential pharmacophore for biological activity” (Eur J Med Chem, 2011).

Tests used:
Type in all cases: functional, cell-based
[1] = tested on: SMMC-7721; assay: Antiproliferative activity against human SMMC7721 cells after 24 hrs by MTT assay; settings: SMMC-7721, 24 h
In short: (§1)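 Cells grown at 37 °C in humidified 5% CO2 with benzylpenicillin and streptomycin. Compounds came from 0.01 mol/L DMSO stocks and were tested at eight two-fold dilutions in triplicate, with medium-only controls, for 24 h. MTT absorbance was read at 570 nm. Survival = A_treatment/A_control × 100. IC50 is the concentration giving 50% viability inhibition, as the mean of two separate experiments.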

[2] = tested on: BGC-823; assay: Antiproliferative activity against human BGC823 cells after 24 hrs by MTT assay; settings: BGC-823, 24 h; in short: as §1
[3] = tested on: HepG2; assay: Antiproliferative activity against human HepG2 cells after 24 hrs by MTT assay; settings: HepG2, 24 h
In short: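 Tetrazolium MTT viability test; cells exposed to compound 24 h, absorbance read at 570 nm. Survival ratio = A treated / A control × 100%; IC50 is the concentration giving 50% loss of viability. Eight concentrations in two-fold dilutions, triplicate wells, mean of two separate experiments. Compounds dissolved in DMSO (0.01 mol/L stock); control wells received medium only.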

[4] = tested on: MCF7; assay: Antiproliferative activity against human MCF7 cells after 24 hrs by MTT assay; settings: MCF7, 24 h; in short: as §1

**Q.** For `CC(C)=CCC12OC(C)(C)C3CC(C=C4C(=O)c5ccc(O)cc5OC431)C2=O` (centres undefined), which IC50 [1] is on record?
**A.** Its IC50 is 12.3 µM.

**Q.** And the IC50 [2]?
**A.** Its IC50 is 17.6 µM.

**Q.** And the IC50 [3]?
**A.** The IC50 was 23.4 µM.

**Q.** What about the IC50 [4] of the same compound?
**A.** The IC50 was 12.4 µM.
